From ChEMBL document CHEMBL1145385, “Functional differences in epigenetic modulators-superiority of mercaptoacetamide-based histone deacetylase inhibitors relative to hydroxamates in cortical neuron neuroprotection studies” (J Med Chem, 2007) come the findings set out here.

In one data set the target is T1, Histone deacetylase 8 (Homo sapiens, UniProt Q9BY41).
T1 sequence (Q9BY41 whole entry): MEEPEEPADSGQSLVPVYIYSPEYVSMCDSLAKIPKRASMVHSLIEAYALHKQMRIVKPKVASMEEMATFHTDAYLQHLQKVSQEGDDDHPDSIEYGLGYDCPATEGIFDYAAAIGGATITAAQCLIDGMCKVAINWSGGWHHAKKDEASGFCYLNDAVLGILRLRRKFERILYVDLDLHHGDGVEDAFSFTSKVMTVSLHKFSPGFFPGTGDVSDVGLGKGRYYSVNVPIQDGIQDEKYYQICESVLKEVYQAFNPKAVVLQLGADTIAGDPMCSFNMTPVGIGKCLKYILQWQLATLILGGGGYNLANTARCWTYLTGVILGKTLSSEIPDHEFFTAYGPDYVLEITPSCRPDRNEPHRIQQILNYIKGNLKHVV
In words: Inhibition of His-tagged HDAC8 expressed in Sf9 cells by fluorescence-based assay.

Data set [1] has as its target T2, Polyamine deacetylase HDAC10 (Homo sapiens, UniProt Q969S8).
T2 sequence (Q969S8 whole entry): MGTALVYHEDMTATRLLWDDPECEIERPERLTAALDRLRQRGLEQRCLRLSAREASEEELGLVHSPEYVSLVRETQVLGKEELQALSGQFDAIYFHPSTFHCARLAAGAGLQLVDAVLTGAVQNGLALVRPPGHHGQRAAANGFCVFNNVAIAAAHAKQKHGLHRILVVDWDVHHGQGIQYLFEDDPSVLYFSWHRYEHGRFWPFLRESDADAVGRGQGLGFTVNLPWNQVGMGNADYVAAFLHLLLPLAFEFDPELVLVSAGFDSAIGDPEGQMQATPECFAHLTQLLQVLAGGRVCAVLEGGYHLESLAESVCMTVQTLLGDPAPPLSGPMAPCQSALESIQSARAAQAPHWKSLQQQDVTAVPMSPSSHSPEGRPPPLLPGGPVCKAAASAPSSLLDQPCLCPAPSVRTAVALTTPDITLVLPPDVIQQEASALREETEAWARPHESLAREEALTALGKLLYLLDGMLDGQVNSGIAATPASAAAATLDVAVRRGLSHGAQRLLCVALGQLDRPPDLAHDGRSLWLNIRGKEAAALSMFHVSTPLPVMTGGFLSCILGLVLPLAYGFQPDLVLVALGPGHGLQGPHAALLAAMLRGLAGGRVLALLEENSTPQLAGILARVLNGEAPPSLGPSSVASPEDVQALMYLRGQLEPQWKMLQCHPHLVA
In words: Inhibition of His-tagged HDAC10 expressed in Sf9 cells by fluorescence-based assay.

For data set [2], the target named is T3, Protein deacetylase HDAC6 (Homo sapiens, UniProt Q9UBN7).
T3 sequence (Q9UBN7 whole entry): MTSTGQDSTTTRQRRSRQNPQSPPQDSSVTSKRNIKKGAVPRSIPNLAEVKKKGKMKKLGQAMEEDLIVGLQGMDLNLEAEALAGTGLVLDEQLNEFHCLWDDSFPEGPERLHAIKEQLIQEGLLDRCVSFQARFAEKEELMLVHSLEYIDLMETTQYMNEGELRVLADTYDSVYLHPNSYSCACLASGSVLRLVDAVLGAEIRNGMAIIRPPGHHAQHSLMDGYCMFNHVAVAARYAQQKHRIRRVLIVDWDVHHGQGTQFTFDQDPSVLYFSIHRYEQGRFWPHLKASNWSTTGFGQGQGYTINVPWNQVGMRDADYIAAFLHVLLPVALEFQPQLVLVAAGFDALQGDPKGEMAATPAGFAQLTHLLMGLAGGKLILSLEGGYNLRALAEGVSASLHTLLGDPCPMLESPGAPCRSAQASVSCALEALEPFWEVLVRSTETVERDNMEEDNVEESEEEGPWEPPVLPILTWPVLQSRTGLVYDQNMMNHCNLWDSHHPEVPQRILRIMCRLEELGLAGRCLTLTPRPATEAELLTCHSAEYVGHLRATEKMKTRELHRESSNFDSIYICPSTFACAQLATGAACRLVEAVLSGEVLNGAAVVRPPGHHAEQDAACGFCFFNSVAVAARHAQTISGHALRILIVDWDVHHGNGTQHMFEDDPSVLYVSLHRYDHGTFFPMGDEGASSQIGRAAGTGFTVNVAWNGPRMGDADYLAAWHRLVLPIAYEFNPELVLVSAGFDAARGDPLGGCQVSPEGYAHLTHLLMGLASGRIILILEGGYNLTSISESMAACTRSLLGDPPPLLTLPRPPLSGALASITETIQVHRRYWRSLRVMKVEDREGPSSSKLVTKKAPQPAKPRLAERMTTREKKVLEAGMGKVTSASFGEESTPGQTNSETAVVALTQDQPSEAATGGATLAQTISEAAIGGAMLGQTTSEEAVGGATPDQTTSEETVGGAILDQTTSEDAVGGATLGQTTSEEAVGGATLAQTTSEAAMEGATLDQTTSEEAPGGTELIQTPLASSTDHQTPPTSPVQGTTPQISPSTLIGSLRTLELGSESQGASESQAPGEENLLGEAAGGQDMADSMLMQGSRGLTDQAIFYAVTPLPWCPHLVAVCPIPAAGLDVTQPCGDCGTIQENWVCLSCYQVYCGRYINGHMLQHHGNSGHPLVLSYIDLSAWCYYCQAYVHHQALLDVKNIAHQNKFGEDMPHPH
The data set is described as follows: Inhibition of His-tagged HDAC6 expressed in Sf9 cells by fluorescence-based assay.

In the next data set the target is Histone deacetylase 2 (Homo sapiens, UniProt Q92769). The data set is described as follows: Inhibition of His-tagged HDAC2 expressed in Sf9 cells by fluorescence-based assay.
Chain of Histone deacetylase 2 (Q92769 whole entry): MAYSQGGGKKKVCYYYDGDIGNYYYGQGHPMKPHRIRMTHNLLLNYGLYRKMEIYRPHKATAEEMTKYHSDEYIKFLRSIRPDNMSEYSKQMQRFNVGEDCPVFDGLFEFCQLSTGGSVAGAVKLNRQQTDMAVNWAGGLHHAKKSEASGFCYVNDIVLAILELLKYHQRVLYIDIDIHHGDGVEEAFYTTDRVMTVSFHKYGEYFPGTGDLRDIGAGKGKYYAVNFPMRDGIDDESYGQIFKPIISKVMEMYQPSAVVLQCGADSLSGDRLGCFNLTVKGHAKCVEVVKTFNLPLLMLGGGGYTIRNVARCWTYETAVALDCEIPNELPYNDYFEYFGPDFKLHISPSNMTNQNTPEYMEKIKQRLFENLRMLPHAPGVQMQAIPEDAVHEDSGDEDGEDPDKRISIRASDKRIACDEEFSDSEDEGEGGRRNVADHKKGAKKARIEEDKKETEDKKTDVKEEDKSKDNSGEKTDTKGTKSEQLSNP
The next data set has as its target Histone deacetylase 1 (Homo sapiens, UniProt Q13547). The data set is described as follows: Inhibition of His-tagged HDAC1 expressed in Sf9 cells by fluorescence-based assay.
The test system of the next data set is Primary neuron. In words: Increase in histone H4 acetylation in Sprague-Dawley rat neurons at 50 uM after 8 hrs. The class given is functional. The gist of the method: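 Rat primary cortical neurons (fetal Sprague-Dawley, E17) treated 8 h; histones acid-extracted (0.4 N H2SO4) from nuclei, TCA-precipitated, run on 15% SDS gel; immunoblot with acetyl-H4 (1:1000) and total H4 (1:4000) antibodies, 3 h RT, HRP secondary 2 h, enhanced chemiluminescence detection.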

In data set [3] the test system is neuronal. In words: Protection against HCA-induced oxidative stress Sprague-Dawley rat neuronal cells at 10 uM. The class given is functional, cell-based. The gist of the method: (§1)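 Cortical neurons from E17 Sprague-Dawley rat fetuses, used 24 h after plating, in MEM with 5.5 g/L glucose, 10% fetal calf serum, 2 mM L-glutamine, 100 µM cystine; 5 mM HCA (pH 7.5) added together with compound (10 µM unless stated); viability after 48 h by MTT and calcein-AM/ethidium homodimer-1 staining; mean ± SE of four replicates.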

The nature of data set [4]: Toxicity against Sprague-Dawley rat neuronal cells at 50 uM. The class given is cell-based.
Data set [5] concerns neuronal. In words: Protection against HCA-induced oxidative stress in Sprague-Dawley rat neuronal cells by MTT assay. The class given is functional, cell-based. The gist of the method: as §1

The source made the active and inactive calls. The rule behind the calls is not given here. Bounds are passed on as bounds.

Chain of Histone deacetylase 1 (Q13547 whole entry): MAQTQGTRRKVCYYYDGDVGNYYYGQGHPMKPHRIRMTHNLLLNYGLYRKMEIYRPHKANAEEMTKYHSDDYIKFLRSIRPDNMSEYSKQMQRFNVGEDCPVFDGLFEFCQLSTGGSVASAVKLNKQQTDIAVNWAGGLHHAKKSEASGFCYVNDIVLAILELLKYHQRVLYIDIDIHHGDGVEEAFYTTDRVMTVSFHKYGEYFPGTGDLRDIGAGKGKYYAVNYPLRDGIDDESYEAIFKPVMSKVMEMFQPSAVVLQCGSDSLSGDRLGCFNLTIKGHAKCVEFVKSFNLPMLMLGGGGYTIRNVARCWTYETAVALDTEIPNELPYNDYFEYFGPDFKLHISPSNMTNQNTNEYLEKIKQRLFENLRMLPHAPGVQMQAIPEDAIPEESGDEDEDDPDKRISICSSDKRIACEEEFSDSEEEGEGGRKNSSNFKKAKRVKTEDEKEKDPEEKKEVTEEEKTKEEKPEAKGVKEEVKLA

Consider `N[C@@H](Cc1ccc(O)cc1)C(=O)Nc1ccccc1-c1ccc(NC(=O)CCCCCCC(=O)NO)cc1`, for which the IC50 – broadly, the concentration needed to halve the response being measured – is 2.06 µM on Histone deacetylase 8; 0.0421 µM in data set [1]; 0.009 µM in data set [2]; 0.205 µM at Histone deacetylase 2; 0.0369 µM at Histone deacetylase 1.
The matching figures for `CN(C)c1ccc(NC(=O)NCCCCCCC(=O)NO)cc1`: 1.74 µM, 0.176 µM, 0.0345 µM, 0.647 µM and 0.209 µM.
Take `N[C@@H](Cc1c[nH]c2ccccc12)C(=O)Nc1ccccc1-c1ccc(NC(=O)CCCCCCC(=O)NO)cc1`: the IC50 against Histone deacetylase 8 was 1.72 µM; in [1], 0.0283 µM; in data set [2], 0.0054 µM; against Histone deacetylase 2, 0.167 µM; against Histone deacetylase 1, 0.0267 µM.
Turning to `CN(C)c1ccc(C(=O)NCCCCCCNC(=O)CS)cc1`, the IC50 at Histone deacetylase 8 worked out at 19.1 µM; in [1], 3.43 µM; in data set [2], 0.482 µM; against Histone deacetylase 2, 4.64 µM; on Histone deacetylase 1 it was 1.43 µM. Also, the result in the data set on Primary neuron and in the data set with neuronal [3] was Active.
`CN(C)c1ccc(C(=O)NCCCCCNC(=O)CS)cc1`: the concentration for half-maximal inhibition (IC50) turned out to be 10.2 µM against Histone deacetylase 8, 1.54 µM in [1], 0.114 µM in data set [2] and 1.08 µM against Histone deacetylase 1.
`O=C(CCCCCCC(=O)Nc1nc(-c2cccc([N+](=O)[O-])c2)cs1)NO`: the IC50 on Histone deacetylase 8 was 4.09 µM; in data set [1] it was 0.0111 µM; in [2] it was 0.0037 µM; against Histone deacetylase 2 it was 0.113 µM; against Histone deacetylase 1, 0.0085 µM.
In the case of `O=C(CS)NCCCCCC(=O)Nc1cccc2cccnc12`, the half-maximal inhibitory concentration (IC50) on Histone deacetylase 8 turned out to be 6.12 µM; in data set [1], 10.7 µM; in data set [2], 0.0953 µM; at Histone deacetylase 2, 7.38 µM; against Histone deacetylase 1 it was 3.22 µM. The outcome with Primary neuron and with neuronal [3] was Active.
Take `O=C(CCCCCNC(=O)NC12CC3CC(CC(C3)C1)C2)NO`: the 50% inhibitory concentration (IC50) at Histone deacetylase 8 is 3.41 µM; in data set [1] it was 0.173 µM; in data set [2], 0.102 µM; against Histone deacetylase 2, 1.05 µM; against Histone deacetylase 1, 0.152 µM.
On to `CN(C)c1ccc(C(=O)NCCCNC(=O)CS)cc1`, for which the Activity entry in data set [4] is “Non-toxic”; with neuronal [5], “Dose-dependent effect”. Also, the IC50 on Histone deacetylase 8 was 12.3 µM; in data set [1], 8.78 µM; in data set [2], 0.216 µM; on Histone deacetylase 2 it was above 30 µM; on Histone deacetylase 1, 5.26 µM. Also, in the data set with Primary neuron, the outcome was inactive.
With `O=C(CS)NCCCCCCNC(=O)Nc1ccccc1`, the Activity entry in [4] was “Non-toxic”; in the data set with neuronal [5], “Dose-dependent effect”. For the same compound, the half-inhibitory concentration (IC50) was 13.9 µM on Histone deacetylase 8; above 30 µM in [1]; 2.01 µM in data set [2]; above 30 µM against Histone deacetylase 2; 10.8 µM at Histone deacetylase 1. For the same compound, the result with Primary neuron was inactive.
Take `CN(C)c1ccc(CNC(=O)NCCC(=O)NO)cc1`: the half-maximal inhibitory concentration (IC50) against Histone deacetylase 8 came out at 1.05 µM; in data set [1], 0.178 µM; in data set [2], 0.0455 µM; at Histone deacetylase 2, 0.492 µM; on Histone deacetylase 1, 0.13 µM.
Consider `CN(C)c1ccc(C(=O)NCCCCNC(=O)CS)cc1`, for which the IC50 against Histone deacetylase 8 was above 30 µM; in [1], 29.7 µM; in [2], 0.62 µM; against Histone deacetylase 2, above 30 µM; on Histone deacetylase 1 it was 11.9 µM.
